Compounds with a hit are over-represented: about 3.8% of the library has one in this group of screens.
KCNK3 inh = human KCNK3 channel inhibitors, primary screen, CHO cells, FluxOR thallium flux, B-score. Potassium channel subfamily K member 3 (Homo sapiens), O14649. FluxOR fluorescence; stronger effect = lower value. B-score at 10 µM. 340,000 tested, 0.84% active;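 active = B-score under library mean minus 4 SD, starting fluorescence ratio at most library mean plus 5 SD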;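 also: more negative B-score means stronger inhibition of thallium flux through KCNK3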
KCNK9 block = KCNK9 potassium channel inhibitors, primary screen, HEK293 cells, thallium flux. Potassium channel subfamily K member 9 (Homo sapiens), Q9NPC2. FluxOR thallium flux fluorescence; stronger effect = lower value. B-score at 10 µM. 310,000 tested, 1.2% active;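 active = ratio B-score over 3 SD below the library mean, with starting fluorescence within 5 SD of its mean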;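 also: negative B-score means less thallium flux so channel inhibition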
KCNQ1 pot = potentiators or activators of KCNQ1 channel, primary screen, cell-based, thallium flux, high-throughput | CHO-K1 KCNQ1, thallium flux FluxOR fluorescence; stronger effect = higher value | B-score at 10 µM | Potassium voltage-gated channel subfamily KQT member 1 (Homo sapiens), P51787 | AID 2648, 2010 | 310,000 tested, 0.35% active;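 active = fluorescence ratio B-score, a plate-corrected score, at least three library SD, with initial intensity B-score within 5 SD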
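Schedule – 37 °C overnight plating, 90-min dark dye load, 20-min compound pretreatment · System – stable KCNQ1 CHO-K1 line · Probe or stimulus – thallium- and potassium-containing depolarizing buffer · Measured by – kinetic FluxOR fluorescence, 10 s baseline plus 110 s post-stimulus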
KCNQ1 block = inhibitors of human KCNQ1 channel, primary screen, cell-based, thallium flux, high-throughput; 310,000 tested, 1.3% active; CHO-K1 KCNQ1, FluxOR thallium flux fluorescence; stronger effect = higher value; Potassium voltage-gated channel subfamily KQT member 1 (Homo sapiens), P51787; B-score at 10 µM;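 active = compounds whose thallium flux B-score, printed positive for inhibition, exceeds three library SD while starting fluorescence stays within three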;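 also: channel opened by potassium depolarization with thallium stimulus after 20 min compound exposure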
hERG protect = hERG rescue from dofetilide block, primary screen, cell-based, CHO-hERG, FluxOR thallium flux, dofetilide IC70; dofetilide IC70 present; activation (rescue from dofetilide block), less the hit threshold, % at 10 µM; 310,000 tested, 0.51% active; AID 1511, 2009;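 active = activation above the mean of controls blocked by dofetilide plus 5 SD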;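 also: thallium influx through hERG after potassium depolarization seen as dye fluorescence rise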
Target sequence (Q12809 whole entry, looked up): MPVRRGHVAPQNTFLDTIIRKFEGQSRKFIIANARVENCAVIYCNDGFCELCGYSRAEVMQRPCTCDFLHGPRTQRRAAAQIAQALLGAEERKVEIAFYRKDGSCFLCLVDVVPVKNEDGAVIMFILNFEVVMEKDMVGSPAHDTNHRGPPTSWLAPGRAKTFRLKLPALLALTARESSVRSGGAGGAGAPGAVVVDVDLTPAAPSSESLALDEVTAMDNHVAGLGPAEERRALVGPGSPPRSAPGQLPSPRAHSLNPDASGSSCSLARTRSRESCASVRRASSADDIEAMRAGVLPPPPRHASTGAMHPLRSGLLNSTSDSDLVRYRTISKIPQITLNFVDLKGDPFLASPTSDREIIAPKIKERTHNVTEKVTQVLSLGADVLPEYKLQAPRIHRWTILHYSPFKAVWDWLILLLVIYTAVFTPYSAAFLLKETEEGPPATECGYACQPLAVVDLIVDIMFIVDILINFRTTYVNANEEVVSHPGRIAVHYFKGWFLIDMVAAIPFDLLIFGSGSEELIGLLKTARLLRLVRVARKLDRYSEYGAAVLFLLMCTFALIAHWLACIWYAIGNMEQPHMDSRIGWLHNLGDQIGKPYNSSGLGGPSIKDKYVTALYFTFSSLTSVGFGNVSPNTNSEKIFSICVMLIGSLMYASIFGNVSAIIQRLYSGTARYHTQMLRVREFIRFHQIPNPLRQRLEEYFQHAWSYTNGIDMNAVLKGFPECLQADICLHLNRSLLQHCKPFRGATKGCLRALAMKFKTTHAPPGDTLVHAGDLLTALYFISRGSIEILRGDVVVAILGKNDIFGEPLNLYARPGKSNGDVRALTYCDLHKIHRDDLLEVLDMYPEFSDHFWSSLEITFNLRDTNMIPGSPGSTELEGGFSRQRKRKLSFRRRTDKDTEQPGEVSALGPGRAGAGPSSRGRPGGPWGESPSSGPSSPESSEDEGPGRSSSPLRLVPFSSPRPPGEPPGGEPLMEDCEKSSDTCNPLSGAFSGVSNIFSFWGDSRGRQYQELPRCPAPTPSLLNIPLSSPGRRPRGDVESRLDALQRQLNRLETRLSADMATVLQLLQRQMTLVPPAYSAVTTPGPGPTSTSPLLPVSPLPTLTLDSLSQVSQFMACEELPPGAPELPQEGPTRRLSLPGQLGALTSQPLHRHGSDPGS
Kir21 block = inhibitors of mouse Kir2.1 inward-rectifier potassium channel | Inward rectifier potassium channel 2 (Mus musculus), P35561 | HEK293-Kir2.1, FluxOR thallium flux fluorescence; stronger effect = lower value | B-score at 10 µM | 310,000 tested, 0.85% active | AID 1672, 2009;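 active = fluorescence ratio B-score at or below minus 3 SD of library scores, with starting-brightness B-score within 2 SD, cut at about -4.2 in these data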;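 also: channel flux triggered by added potassium and thallium sulfate stimulus; B-score of peak minus minimum fluorescence over baseline after thallium stimulus; more negative B-score means stronger Kir2.1 block with less thallium influx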
Each line names hits and unclear results; the compound was inactive in the other large screens.

CCN(CCO)Cc1csc2ccc(C(C)(C)C)cc12	Kir21 block -7
OCCN1CCN(Cc2cccc(Oc3ccc(Cl)cc3)c2)CC1	Kir21 block -5.2
Cn1ccnc1C(=O)c1cccc([N+](=O)[O-])c1	KCNQ1 pot 8
CC1(C(=O)Nc2nc3ccccc3s2)CC1(Br)Br (stereo not drawn)	none
O=C(O)C1Cc2ccccc2CN1S(=O)(=O)c1ccccc1 (stereo not drawn)	none
O=C(N/N=C/c1ccncc1)C12CC3CC(CC(C3)C1)C2	none
CCOc1c(Br)cc(CNC2CCCCCCC2)cc1OC	Kir21 block -4.3
COc1ccc(C=NNc2ccc([N+](=O)[O-])cn2)cc1	none (no result: KCNK9 block, KCNQ1 pot, KCNQ1 block, hERG protect, Kir21 block)
CCCCOc1ccc(C(=O)N/N=C/c2cn[nH]c2-c2ccc(OC)c(OC)c2)cc1	none
Cc1ccc(NC(=O)CC(O)(C(F)(F)F)C(F)(F)F)c(Br)c1	KCNQ1 block 6
COc1cc2c(cc1OC)[C@@H](NC(=O)COc1ccccc1)[C@H](OCc1ccccc1)C2	none (no result: KCNK9 block, KCNQ1 pot, KCNQ1 block, hERG protect, Kir21 block)
CCN1/C(=C/C=C/C=C/C=C/c2sc3ccccc3[n+]2CC)Sc2ccccc21	none
CCOC(=O)c1n[nH]n2c1nc(=O)c1ccccc12	none
CC1CCN(CCC(=O)Nc2ccc(Br)cc2)CC1	Kir21 block -4.9
COc1cc(CNCCc2ccccc2)cc(Cl)c1OCc1ccccc1	KCNQ1 block 7, Kir21 block -13
Cc1cccc(OCC(O)Cn2c(=N)n(Cc3ccccc3)c3ccccc32)c1 (stereo not drawn)	Kir21 block -9.97
COc1cccc(-n2nc(C(=O)O)c3ccccc3c2=O)c1	hERG protect 6.5
COc1ccc(C(C)=O)cc1CSc1nc(C)cc(C)n1	none
CCN(CC)CC(O)COCCC12CC3CC(CC(C3)C1)C2 (stereo not drawn)	none
CCCCN(CC)Cc1ccc(CNC(=S)Nc2c(C)cc(C)cc2C)o1	none
Cc1ccc2c(c1)[nH]c1c(N3CCN(Cc4ccccc4)CC3)ncnc12	none
O=C(CCN1C(=O)/C(=C\C=C\c2ccccc2)SC1=S)Nc1cccc(C(=O)O)c1	hERG protect 45
S=C(NCc1ccc2[nH]c3c(c2c1)CCCC3)Nc1ccccc1	none
CC(C)=CCc1c(O)c(CC=C(C)C)c2c(c1O)C(=O)CC(c1ccc(O)cc1)O2 (stereo not drawn)	KCNQ1 block 8
COc1ccccc1-n1cnnc1SCc1csc(-c2ccccc2)n1	none (no result: KCNK9 block, KCNQ1 pot, KCNQ1 block, hERG protect, Kir21 block)
Cc1oc(-c2ccccc2)nc1C(=O)Nc1nccs1	none
COc1cc(CNCCc2ccccc2)cc(Br)c1OCC(=O)Nc1ccccc1C	KCNQ1 block 9, Kir21 block -11
CN(Cc1ccco1)S(=O)(=O)c1csc(C(N)=O)c1	none
Cc1csc2c(N3CCCCC3)ncnc12	hERG protect 8.6
O=C(COC(=O)C1CCC(=O)N1)Nc1ccccc1Br (stereo not drawn)	none
CC(C)CC(c1nnnn1C1CCCCC1)N1CCN(C(=O)c2ccco2)CC1 (stereo not drawn)	none
COc1cccc(C(=O)NC(=S)Nc2ccc(Cl)cc2C(=O)O)c1	none
O=c1c(O)c(-c2cccs2)oc2ccccc12	KCNQ1 pot 55, hERG protect 33
Cc1cccc(NC(=O)c2cc(Cl)nc3ccccc23)c1	none
CC(=O)NCCn1c(SCc2cccc([N+](=O)[O-])c2)nc2ccccc2c1=O	none
CCOc1c(Cl)cc(CNCC(C)C)cc1OC	none
Nc1ccc(C2(c3ccc(N)cc3)c3ccccc3C(=O)c3ccccc32)cc1	none

Source: PubChem BioAssay
